According to ChEMBL document CHEMBL4190240, “Conventional and microwave-assisted synthesis of new 1H-benzimidazole-thiazolidinedione derivatives: A potential anticancer scaffold” (Eur J Med Chem, 2017):
Active and inactive are the calls of the source. The rule behind the calls is not given here.

Columns and labels:
[1] = test system: HEK-293T; assay: Cytotoxicity against HEK293T cells assessed as cell growth inhibition after 48 hrs by MTT assay; assay type: cell-based; settings: Homo sapiens
[2] = test system: MDA-MB-231; assay: Cytotoxicity against human MDA-MB-231 cells assessed as cell growth inhibition after 48 hrs by MTT assay; assay type: functional, cell-based; settings: MDA-MB-231, 48 h
[3] = test system: HT-1080; assay: Cytotoxicity against human HT1080 cells assessed as cell growth inhibition after 48 hrs by MTT assay; assay type: functional, cell-based; settings: HT-1080, 48 h
[4] = test system: A549; assay: Cytotoxicity against human A549 cells assessed as cell growth inhibition after 48 hrs by MTT assay; assay type: functional, cell-based; settings: A549, 48 h
[5] = test system: HeLa; assay: Cytotoxicity against human HeLa cells assessed as cell growth inhibition after 48 hrs by MTT assay; assay type: functional, cell-based
[6] = test system: PC-3; assay: Cytotoxicity against human PC3 cells assessed as cell growth inhibition after 48 hrs by MTT assay; assay type: functional, cell-based; settings: PC-3, 48 h
[7] = Selectivity index, ratio of IC50 for HEK293T cells to IC50 for human HT1080 cells; assay type: toxicity; settings: HEK293T cells versus HT1080 cells, read-out: Ratio IC50
[8] = test system: A549; assay: Induction of apoptosis in human A549 cells assessed as early apoptotic cells at cytotoxic IC50 concentration after 24 hrs by Annexin V-FITC/propidium iodide dual staining based flow cyclometry (reference value: 9.8%); assay type: functional
[9] = Selectivity index, ratio of IC50 for HEK293T cells to IC50 for human A549 cells; assay type: toxicity; settings: HEK293T cells versus A549 cells, read-out: Ratio IC50
[10] = test system: A549; assay: Induction of apoptosis in human A549 cells assessed as loss of mitochondrial membrane potential at cytotoxic IC50 concentration after 24 hrs by rhodamine-123 dye based spectrofluorometery relative to control; assay type: functional
Procedure, shortened: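 A549 cells (5×10^5 cells/mL) adhered overnight, treated 24 h at IC50 concentration, trypsinised, washed and stained with rhodamine-123 (10 µg/mL) in PBS 30 min at room temperature. After two PBS washes, fluorescence measured by spectrofluorometer versus DMSO control; mean ± SD of three independent experiments.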

[11] = test system: A549; assay: Induction of apoptosis in human A549 cells assessed as formation of shrinked nuclei at cytotoxic IC50 concentration after 24 hrs by Hoechst 33242-staining based fluorescent microscopy; assay type: functional, cell-based
Procedure, shortened: (§1)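 A549 cells (5×10^4/well) adhered 24 h on coverslips, exposed 24 h to IC50 concentration, fixed 10 min in 4% paraformaldehyde at 4 °C, stained with Hoechst 33242 (5 µg/mL) 30 min at room temperature. Nuclear morphology examined by fluorescence microscopy (ex 350/em 460 nm, 40x).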

[12] = Selectivity index, ratio of IC50 for HEK293T cells to IC50 for human HeLa cells; assay type: toxicity; settings: HEK293T cells versus HeLa cells, read-out: Ratio IC50
[13] = test system: A549; assay: Induction of ROS production in human A549 cells at cytotoxic IC50 concentration after 24 hrs by DCFH-DA-dye based fluorescent microscopy; assay type: functional, cell-based
[14] = Selectivity index, ratio of IC50 for HEK293T cells to IC50 for human PC3 cells; assay type: toxicity; settings: HEK293T cells versus PC3 cells, read-out: Ratio IC50
[15] = test system: A549; assay: Induction of apoptosis in human A549 cells assessed as late apoptotic cells at cytotoxic IC50 concentration after 24 hrs by Annexin V-FITC/propidium iodide dual staining based flow cytometry (reference value: 1.6%); assay type: functional
[16] = test system: A549; assay: Antimigratory activity in human A549 cells assessed as reduction in wound healing at cytotoxic IC50 concentration after 24 to 48 hrs by phase contrast microscopy; assay type: functional, cell-based
Procedure, shortened: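 A549 cells (5×10^5/well) grown 24 h to confluent monolayer, scratched with sterile 200 µL pipette tip, washed twice with PBS. Medium with compound at its IC50 added; untreated wells as control. Wound closure photographed by phase contrast microscopy at 0, 24 and 48 h in three or more random fields.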

[17] = test system: A549; assay: Induction of apoptosis in human A549 cells assessed as formation of fragmented nuclei at cytotoxic IC50 concentration after 24 hrs by Hoechst 33242-staining based fluorescent microscopy; assay type: functional, cell-based; procedure, shortened: as §1
[18] = test system: A549; assay: Induction of apoptosis in human A549 cells assessed as necrotic cells at cytotoxic IC50 concentration after 24 hrs by Annexin V-FITC/propidium iodide dual staining based flow cytometry (reference value: 3.7%); assay type: functional
[19] = test system: A549; assay: Inhibition of filamentous actin polymerization in human A549 cells assessed as reduction in F-actin extension at the periphery at cytotoxic IC50 concentration after 24 hrs by rhodamine-phalloidin/Hoechst 33242 double staining based fluorescent microscopy; assay type: cell-based
Procedure, shortened: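 A549 cells (1×10^6/well) grown on coverslips 24 h, treated 24 h at IC50 concentration, PBS-washed, fixed in 4% paraformaldehyde. Stained with rhodamine-phalloidin for F-actin and Hoechst 33242 for nuclei, mounted in anti-fade, imaged by fluorescence microscopy at 20X; DMSO-treated cells as control.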

[20] = Selectivity index, ratio of IC50 for HEK293T cells to IC50 for human MDA-MB-231 cells; assay type: toxicity; settings: HEK293T cells versus MDA-MB-231 cells, read-out: Ratio IC50
[21] = test system: A549; assay: Induction of apoptosis in human A549 cells assessed as viable cells at cytotoxic IC50 concentration after 24 hrs by Annexin V-FITC/propidium iodide dual staining based flow cytometry (reference value: 84.8%); assay type: functional

Row | SMILES | IC50 [1] [µM] | IC50 [2] [µM] | IC50 [3] [µM] | IC50 [4] [µM] | IC50 [5] [µM] | IC50 [6] [µM] | also measured
1 | COc1cc(OC)c(-c2nc3cc(/C=C4\SC(=O)N(CC(=O)N5CCCCC5)C4=O)ccc3[nH]2)cc1OC | > 50 | > 50 | 8.76 | 14.5 | 6.89 | > 50 | –
2 | COc1cc(-c2nc3cc(/C=C4\SC(=O)N(Cc5cccc(C)c5)C4=O)ccc3[nH]2)cc(OC)c1OC | 18.9 | 3.26 | 4.58 | 0.93 | 1.44 | 4.37 | –
3 | COc1ccc(-c2nc3cc(/C=C4\SC(=O)N(CC(=O)c5ccccc5)C4=O)ccc3[nH]2)cc1OC | 27.8 | 2.04 | 0.59 | 0.74 | 7.48 | 0.43 | –
4 | COc1cc(CN2C(=O)S/C(=C\c3ccc4[nH]c(-c5cc(OC)c(OC)c(OC)c5)nc4c3)C2=O)cc(OC)c1OC | 16.6 | 0.27 | 0.98 | 0.53 | 2.24 | 10.2 | –
5 | COc1cc(-c2nc3cc(/C=C4\SC(=O)N(Cc5ccccc5)C4=O)ccc3[nH]2)cc(OC)c1OC | 8.21 | 2.29 | 0.66 | 0.67 | 0.95 | 2.5 | –
6 | COc1cc(-c2nc3cc(/C=C4\SC(=O)NC4=O)ccc3[nH]2)cc(OC)c1OC | 13.6 | 6.83 | 3.12 | 3.57 | 1.67 | 12 | –
7 | COc1cc(-c2nc3cc(/C=C4\SC(=O)N(Cc5cc(OC)c(OC)c(OC)c5)C4=O)ccc3[nH]2)ccc1OCC(C)C | 6.65 | 4.37 | 0.16 | 0.096 | 0.25 | 0.11 | selectivity ratio [7]: 41.6; Activity [8]: 21.9%; selectivity ratio [9]: 69.3; Activity [10]: 37.3%; Activity [11]: Active; selectivity ratio [12]: 26.6; Activity [13]: Active; selectivity ratio [14]: 60.5; Activity [15]: 8.3%; Activity [16]: Active; Activity [17]: Active; Activity [18]: 3.7%; inhibition [19]: Active; selectivity ratio [20]: 1.5; Activity [21]: 66.1%
8 | COc1cc(-c2nc3cc(/C=C4\SC(=O)N(CC(=O)N5CCOCC5)C4=O)ccc3[nH]2)cc(OC)c1OC | 18.8 | 14.9 | 1.68 | 2.93 | 16.3 | 5.94 | –
9 | COc1ccc(-c2nc3cc(/C=C4\SC(=O)N(Cc5cc(OC)c(OC)c(OC)c5)C4=O)ccc3[nH]2)cc1OC | 6.76 | 29.1 | 0.27 | 0.13 | 0.32 | > 50 | selectivity ratio [7]: 25.3; Activity [8]: 25.1%; selectivity ratio [9]: 52; Activity [10]: 31.6%; Activity [11]: Active; selectivity ratio [12]: 21.1; Activity [13]: Active; Activity [15]: 8.7%; Activity [16]: Active; Activity [17]: Active; Activity [18]: 2.7%; inhibition [19]: Active; Activity [21]: 63.5%
